Measured values as given in ChEMBL document CHEMBL3112427, “Insights into the mechanism of streptonigrin-induced protein arginine deiminase inactivation” (Bioorg Med Chem, 2014).
Activity calls are given as the source filed them. The calls are words filed in the database; no cut-off is given here.

Legend:
[1] = system: NIH3T3; experiment: Cytotoxicity against mouse NIH/3T3 cells assessed as cell viability at 10 uM after 3 days by XTT-PMS assay relative to control; type: cell-based; conditions: nih3t3, 72 h
Method in brief: (§1)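 U2OS or NIH 3T3 cells (2.5 × 10^4 cells/mL) plated in 48-well format (n=4) and dosed with 10 µM compound for 3 days. XTT-PMS activated reagent then added for 4 h of colour development; formazan absorbance read at 475 nm.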

[2] = system: U2OS; experiment: Cytotoxicity against human U2OS cells assessed as cell viability at 10 uM after 3 days by XTT-PMS assay relative to control; type: functional; conditions: for viability at 10 µM: 72 h, read-out: Activity; method in brief: as §1
[3] = target: T1, Protein-arginine deiminase type-4 (Homo sapiens, UniProt Q9UM07); experiment: Inhibition of recombinant wild-type PAD4 (unknown origin) using N-alpha-Benzoyl-L-arginine ethyl ester as substrate preincubated for 10 mins followed by substrate addition measured after 15 mins by COLDER assay
[4] = system: Protein-arginine deiminase type-2 (Homo sapiens), Q9Y2J8 [C647A]; experiment: Binding affinity to PAD2 C647A mutant (unknown origin) assessed as mass shift of enzyme at 1:10 enzyme to compound ratio preincubated for 1 hr followed by overnight dialysis in double distilled water by MALDI mass spectrometric analysis
[5] = system: U2OS; experiment: Cytotoxicity against human U2OS cells after 3 days by XTT-PMS assay; conditions: 72 h
[6] = system: Protein-arginine deiminase type-4 (Homo sapiens), Q9UM07 [C645A]; experiment: Binding affinity to PAD4 C645A mutant (unknown origin) assessed as mass shift of enzyme at 1:10 enzyme to compound ratio preincubated for 1 hr followed by overnight dialysis in double distilled water by MALDI mass spectrometric analysis
[7] = target: T2, Protein-arginine deiminase type-2 (Homo sapiens, UniProt Q9Y2J8); experiment: Binding affinity to recombinant wild-type PAD2 (unknown origin) assessed as mass shift of enzyme at 1:10 enzyme to compound ratio preincubated for 1 hr followed by overnight dialysis in double distilled water by MALDI mass spectrometric analysis
[8] = target: T1, Protein-arginine deiminase type-4; experiment: Inhibition of recombinant wild-type PAD4 (unknown origin) using N-alpha-Benzoyl-L-arginine ethyl ester as substrate preincubated for 15 mins followed by substrate addition measured after 15 mins by COLDER assay
[9] = system: NIH3T3; experiment: Cytotoxicity against mouse NIH/3T3 cells after 3 days by XTT-PMS assay; conditions: NIH3T3, 72 h
[10] = target: T1, Protein-arginine deiminase type-4; experiment: Competitive inhibition of recombinant wild-type PAD4 (unknown origin) at 1 to 50 uM by fluorescence polarization-ABPP assay in presence of RFA; conditions: in the assay text read “gel-based competitive ABPP assay” for “fluorescence polarization-ABPP assay”
Method in brief: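 Wild-type PAD4 (2 µM final) labelled with RFA (10 µM final) plus 10 mM calcium in the presence of competitor (0–50 µM final). Quenched with SDS loading buffer, boiled 20 min, run on 12% SDS-PAGE; in-gel fluorescence imaged and quantified.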

[11] = target: T2, Protein-arginine deiminase type-2; experiment: Inhibition of recombinant wild-type PAD2 (unknown origin) using N-alpha-Benzoyl-L-arginine ethyl ester as substrate preincubated for 10 mins followed by substrate addition measured after 15 mins by COLDER assay
[12] = system: Protein-arginine deiminase type-4 (Homo sapiens), Q9UM07 [C645A]; experiment: Binding affinity to PAD4 C645A mutant (unknown origin) assessed as mass shift of enzyme at 1:10 enzyme to compound ratio preincubated for 1 hr followed by overnight dialysis in double distilled water by MALDI mass spectrometric analysis in presence of catalase
[13] = target: T2, Protein-arginine deiminase type-2; experiment: Inhibition of recombinant wild-type PAD2 (unknown origin) using N-alpha-Benzoyl-L-arginine ethyl ester as substrate preincubated for 15 mins followed by substrate addition measured after 15 mins by COLDER assay
[14] = target: T2, Protein-arginine deiminase type-2; conditions: at 0.1 to 2.5 µM
[15] = system: Protein-arginine deiminase type-4 (Homo sapiens), Q9UM07 [C645A]; experiment: Binding affinity to PAD4 C645A mutant (unknown origin) assessed as mass shift of enzyme at 1:10 enzyme to compound ratio preincubated for 1 hr followed by overnight dialysis in double distilled water by MALDI mass spectrometric analysis in presence of superoxide dismutase
[16] = target: T3, Protein-arginine deiminase type-1 (Homo sapiens, UniProt Q9ULC6); experiment: Inhibition of recombinant wild-type PAD1 (unknown origin) using N-alpha-Benzoyl-L-arginine amide as substrate preincubated for 15 mins followed by substrate addition measured after 15 mins by COLDER assay
T3 sequence (Q9ULC6 whole entry): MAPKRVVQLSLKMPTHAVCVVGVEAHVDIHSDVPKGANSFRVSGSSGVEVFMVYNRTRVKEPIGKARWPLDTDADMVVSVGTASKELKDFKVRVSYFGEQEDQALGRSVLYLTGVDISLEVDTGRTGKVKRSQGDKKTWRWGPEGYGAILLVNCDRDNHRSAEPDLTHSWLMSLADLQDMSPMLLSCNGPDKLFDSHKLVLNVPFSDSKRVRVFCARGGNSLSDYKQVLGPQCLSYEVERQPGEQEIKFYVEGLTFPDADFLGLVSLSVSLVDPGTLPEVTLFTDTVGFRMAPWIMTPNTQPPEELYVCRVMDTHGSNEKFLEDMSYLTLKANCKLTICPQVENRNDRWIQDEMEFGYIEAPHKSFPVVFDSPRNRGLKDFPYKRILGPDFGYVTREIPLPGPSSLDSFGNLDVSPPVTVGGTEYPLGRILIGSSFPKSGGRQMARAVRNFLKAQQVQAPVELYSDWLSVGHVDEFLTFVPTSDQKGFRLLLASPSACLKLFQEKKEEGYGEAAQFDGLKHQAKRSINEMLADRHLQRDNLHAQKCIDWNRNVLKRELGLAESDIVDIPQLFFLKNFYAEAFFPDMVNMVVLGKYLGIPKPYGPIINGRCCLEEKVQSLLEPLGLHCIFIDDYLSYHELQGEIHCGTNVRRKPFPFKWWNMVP

[17] = target: T2, Protein-arginine deiminase type-2
[18] = target: T1, Protein-arginine deiminase type-4; experiment: Binding affinity to recombinant wild-type PAD4 (unknown origin) assessed as mass shift of enzyme at 1:10 enzyme to compound ratio preincubated for 1 hr followed by overnight dialysis in double distilled water by MALDI mass spectrometric analysis in presence of catalase
[19] = target: T1, Protein-arginine deiminase type-4; experiment: Binding affinity to recombinant wild-type PAD4 (unknown origin) assessed as mass shift of enzyme at 1:10 enzyme to compound ratio preincubated for 1 hr followed by overnight dialysis in double distilled water by MALDI mass spectrometric analysis in presence of superoxide dismutase
[20] = target: T1, Protein-arginine deiminase type-4; conditions: 0.5 uM
[21] = target: T1, Protein-arginine deiminase type-4; experiment: Binding affinity to recombinant wild-type PAD4 (unknown origin) assessed as mass shift of enzyme at 1:10 enzyme to compound ratio preincubated for 1 hr followed by overnight dialysis in double distilled water by MALDI mass spectrometric analysis
[22] = target: T1, Protein-arginine deiminase type-4
[23] = target: T4, Protein-arginine deiminase type-3 (Homo sapiens, UniProt Q9ULW8); experiment: Inhibition of recombinant wild-type PAD3 (unknown origin) using N-alpha-Benzoyl-L-arginine amide as substrate preincubated for 15 mins followed by substrate addition measured after 15 mins by COLDER assay
T4 sequence (Q9ULW8 whole entry): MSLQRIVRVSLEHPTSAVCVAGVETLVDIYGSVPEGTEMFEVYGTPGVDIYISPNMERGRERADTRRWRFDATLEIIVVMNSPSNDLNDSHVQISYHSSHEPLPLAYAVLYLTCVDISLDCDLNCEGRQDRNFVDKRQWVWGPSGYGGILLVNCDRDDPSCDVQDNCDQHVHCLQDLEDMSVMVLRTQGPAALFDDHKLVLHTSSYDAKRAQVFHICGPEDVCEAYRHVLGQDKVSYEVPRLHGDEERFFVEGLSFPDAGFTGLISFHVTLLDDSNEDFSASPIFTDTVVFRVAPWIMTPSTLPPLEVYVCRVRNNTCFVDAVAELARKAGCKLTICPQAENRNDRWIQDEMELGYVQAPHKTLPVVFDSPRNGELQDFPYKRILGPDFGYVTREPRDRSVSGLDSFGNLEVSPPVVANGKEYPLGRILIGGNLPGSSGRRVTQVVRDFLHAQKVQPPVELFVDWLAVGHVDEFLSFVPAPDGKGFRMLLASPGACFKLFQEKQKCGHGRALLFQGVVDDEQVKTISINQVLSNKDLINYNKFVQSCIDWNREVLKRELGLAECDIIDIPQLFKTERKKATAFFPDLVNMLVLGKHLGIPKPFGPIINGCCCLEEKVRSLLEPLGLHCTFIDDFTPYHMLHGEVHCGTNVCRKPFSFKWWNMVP

[24] = target: T5, Protein-arginine deiminase type-1 (Homo sapiens) (UniProt Q9ULC6); experiment: Irreversible inhibition of recombinant wild-type PAD1 (unknown origin) using N-alpha-Benzoyl-L-arginine amide as substrate assessed as residual activity at 170-fold excess of compound after 1 hr by dialysis method
T5 sequence (whole entry): T3 sequence (Q9ULC6 whole entry)

[25] = target: T2, Protein-arginine deiminase type-2; experiment: Irreversible inhibition of recombinant wild-type PAD2 (unknown origin) using N-alpha-Benzoyl-L-arginine ethyl ester as substrate assessed as residual activity at 170-fold excess of compound after 1 hr by dialysis method
Method in brief: (§2)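 Wild-type PAD2 or PAD4 (0.6 µM final) incubated 1 h with compound (170-fold excess) or no compound in Reaction Buffer, then dialysed 20 h against Long-Term Storage Buffer (Tris-HCl pH 7.6, 1 mM EDTA, 500 mM NaCl, 2 mM DTT, 10% glycerol). Residual activity measured with 10 mM BAEE, quenched in liquid N2, and expressed relative to separately dialysed untreated enzyme (100%).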

[26] = target: T1, Protein-arginine deiminase type-4; experiment: Irreversible inhibition of recombinant wild-type PAD4 (unknown origin) using N-alpha-Benzoyl-L-arginine ethyl ester as substrate assessed as residual activity at 170-fold excess of compound after 1 hr by dialysis method; method in brief: as §2
[27] = target: T6, Protein-arginine deiminase type-3 (Homo sapiens) (UniProt Q9ULW8); experiment: Irreversible inhibition of recombinant wild-type PAD3 (unknown origin) using N-alpha-Benzoyl-L-arginine amide as substrate assessed as residual activity at 170-fold excess of compound after 1 hr by dialysis method
T6 sequence (whole entry): T4 sequence (Q9ULW8 whole entry)

T1 sequence (Q9UM07 whole entry): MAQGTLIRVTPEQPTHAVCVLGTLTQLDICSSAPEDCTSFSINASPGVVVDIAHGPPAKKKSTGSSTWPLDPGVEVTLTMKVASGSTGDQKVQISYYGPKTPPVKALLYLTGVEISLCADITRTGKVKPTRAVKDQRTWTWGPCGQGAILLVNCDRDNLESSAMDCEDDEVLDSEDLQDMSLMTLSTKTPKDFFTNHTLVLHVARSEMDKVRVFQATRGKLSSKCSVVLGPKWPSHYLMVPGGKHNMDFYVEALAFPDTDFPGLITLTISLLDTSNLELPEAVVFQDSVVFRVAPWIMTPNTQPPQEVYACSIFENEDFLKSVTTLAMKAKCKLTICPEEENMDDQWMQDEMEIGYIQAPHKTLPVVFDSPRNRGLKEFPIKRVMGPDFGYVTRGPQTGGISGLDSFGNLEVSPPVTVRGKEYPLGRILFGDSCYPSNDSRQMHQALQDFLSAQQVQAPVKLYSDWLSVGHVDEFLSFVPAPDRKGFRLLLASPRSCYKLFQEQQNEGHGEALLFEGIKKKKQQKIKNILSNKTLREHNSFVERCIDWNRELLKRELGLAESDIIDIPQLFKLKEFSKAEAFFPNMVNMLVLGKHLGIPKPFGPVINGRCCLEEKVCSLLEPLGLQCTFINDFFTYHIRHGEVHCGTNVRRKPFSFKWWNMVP
T2 sequence (Q9Y2J8 whole entry): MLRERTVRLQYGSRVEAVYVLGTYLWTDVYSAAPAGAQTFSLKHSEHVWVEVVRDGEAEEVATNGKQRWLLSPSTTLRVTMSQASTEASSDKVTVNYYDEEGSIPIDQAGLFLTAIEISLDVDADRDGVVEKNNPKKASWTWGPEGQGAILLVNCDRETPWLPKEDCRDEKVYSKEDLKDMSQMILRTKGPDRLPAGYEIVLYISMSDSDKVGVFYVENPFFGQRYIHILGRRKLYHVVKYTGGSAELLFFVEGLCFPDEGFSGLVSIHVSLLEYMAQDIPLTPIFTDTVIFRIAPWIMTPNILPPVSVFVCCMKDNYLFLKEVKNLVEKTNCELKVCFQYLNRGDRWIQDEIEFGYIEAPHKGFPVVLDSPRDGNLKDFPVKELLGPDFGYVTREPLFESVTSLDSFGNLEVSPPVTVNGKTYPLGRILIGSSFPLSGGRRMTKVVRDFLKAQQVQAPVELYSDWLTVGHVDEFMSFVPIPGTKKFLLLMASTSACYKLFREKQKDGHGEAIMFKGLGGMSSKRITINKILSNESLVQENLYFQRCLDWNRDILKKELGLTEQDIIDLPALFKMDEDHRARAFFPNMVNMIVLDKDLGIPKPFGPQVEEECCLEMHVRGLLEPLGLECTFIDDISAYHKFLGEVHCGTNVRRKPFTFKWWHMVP
Chain of Protein-arginine deiminase type-2 (Homo sapiens), Q9Y2J8 [C647A] (Q9Y2J8 whole entry C647A): as the sequence (Q9Y2J8 whole entry) above, with C647A counted along it
Chain of Protein-arginine deiminase type-4 (Homo sapiens), Q9UM07 [C645A] (Q9UM07 whole entry C645A): as the sequence (Q9UM07 whole entry) above, with C645A counted along it

Structure (SMILES)	Activity [4]	Activity [6]	Activity [7]	IC50 [8] [µM]	inhibition [10]	Activity [12]	IC50 [13] [µM]	inhibition [14]	Activity [15]	IC50 [16] [µM]	Activity [18]	Activity [19]	Activity [21]	IC50 [23] [µM]	Activity [1]	viability at 10 µM [2] [%]	EC50 [5] [µM]	EC50 [9] [µM]	Activity [2]	other results
NC1=C(Br)C(=O)c2cccnc2C1=O															<= 30%	≤ 30				
NC1=CC(=O)c2ccc(-c3cccc(C(=O)O)n3)nc2C1=O	Active	Active	Active		Active	Active	0.2	Active	Active	0.07	Active	Active	Active	0.71	Active		58.3	61.7	Active	Activity [24]: inactive; Activity [25]: inactive; Activity [26]: inactive; Activity [27]: inactive
COC1=C(N)C(=O)c2nc(-c3nc(C(=O)O)c(C)c(-c4ccc(OC)c(OC)c4O)c3N)ccc2C1=O [STREPTONIGRIN]	Active	Active	Active		Active	Active	26.1	Active	Active	48.3	Active	Active	Active	0.43						

Further lines, with some results ahead:

Activity [4]	Activity [6]	Activity [7]	IC50 [8] [µM]	inhibition [10]	Activity [12]	IC50 [13] [µM]	inhibition [14]	Activity [15]	IC50 [16] [µM]	Activity [18]	Activity [19]	Activity [21]	IC50 [23] [µM]	Structure (SMILES)	Activity [1]	viability at 10 µM [2] [%]	EC50 [5] [µM]	EC50 [9] [µM]	Activity [2]	other results
Active	Active	Active	0.64	Active	Active	0.32	Active	Active	0.95	Active	Active	Active	0.13	NC1=CC(=O)c2ccc(-c3ccccn3)nc2C1=O	<= 30%	≤ 30	0.4	0.6		Ki [3]: 20.1 µM; Ki [11]: 8.08 µM; Kinact [17]: 0.07 min⁻¹; inhibition [20]: Active; Kinact [22]: 0.12 min⁻¹
			3.3			6.32			4.55				4.4	COC1=C(Br)C(=O)c2ncccc2C1=O	Active				Active	
			1			0.74			0.96				0.17	NC1=CC(=O)c2cccnc2C1=O	<= 30%	≤ 30	0.8	1.1		
